Screens (PubChem BioAssay)
APP 5'UTR act: activates APP 5'UTR luciferase reporter; SH-SY5Y APP 5'UTR luciferase reporter, luminescence; zero percent = DMSO vehicle wells; activation, % at 2 µM; 190,000 tested, 1% active;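 active = activation above a set limit, based on mean plus 3 SD of controls, cut at about 140% in these data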
STAT3 act: STAT3 signaling activation; 190,000 tested, 0.91% active; AID 871; U3A cells, IL-6 STAT3-luciferase reporter, luminescence; 100% = signal with IL-6 EC80 alone; activation (% of control), % at 5.6 µM;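 active = activation above the screen-wide mean of compound activation plus 3 SD, cut at about 130% in these data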;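 note: 0% = background luminescence of wells with medium and substrate only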
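System – human U3A cells carrying STAT3-luciferase construct · Probe or stimulus – Interleukin-6, 33 ng/mL · Schedule – compound 1 h, then IL-6 6 h at 37 °C · Signal – luminescence from STAT3-driven luciferase reporter · Evaluation – percent of IL-6-only median luminescence · Benchmarks – IL-6-only high control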
STAT3 inh: STAT3 signaling inhibition | U3A cells, IL-6 STAT3-luciferase reporter, luminescence; host cell line lacks STAT1 | inhibition, % at 5.5 µM | 190,000 tested, 0.89% active;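 active = inhibition above the mean inhibition across all screened compounds plus 3 SD, cut at about 44% in these data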;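 note: 0% = DMSO only wells and 100% = 100 µM nifuroxazide control wells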
NF-kB neuron act: NF-kB expression increase, human neuronal cells; NF-kB reporter expression; stronger effect = higher value; fold change at 12.5 µM; 190,000 tested, 1.6% active; AID 1239; in the data active = fold change above about 3.3
STAT1 blocker: STAT1 signaling inhibition; NIH 3T3 STAT1-luciferase reporter, IFN-gamma, luminescence; inhibition, % at 5.5 µM; 200,000 tested, 0.35% active;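 active = inhibition above a set limit, the mean inhibition across all tested compounds plus 3 SD, cut at about 34% in these data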;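 note: 0% = IFN-gamma with DMSO and 100% = IFN-gamma with 300 µM nifuroxazide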
STAT1 act: STAT1 signaling activation. NIH 3T3 STAT1-luciferase reporter, IFN-gamma, luminescence; 100% = IFN-gamma alone, no compound. activation (% of control), % at 5.5 µM. 200,000 tested, 2.6% active;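 active = activation above the screen-wide mean activation plus 3 SD, cut at about 130% in these data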;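 note: raw ratio to IFN-gamma control signal so 100% means no change and 0% no light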
* hit, by the source's call; . = no result shown. A selection: hits, their analogues and other compounds. The true share with any hit is near 4.9%.

SMILES | APP 5'UTR act | STAT3 act | STAT3 inh | NF-kB neuron act | STAT1 blocker | STAT1 act
COCCCn1c(SCC(=O)N2CCc3ccccc32)nnc1-c1ccoc1C | 0 | 136* | -36 | . | 11 | 90
COc1cccc(NC(=O)c2ccc(NC(=O)C(C)(C)C)cc2)c1 | 94 | 109 | -6 | 2.1 | -41 | 136*
C=CCn1c(SCC(=O)N2CCc3ccccc3C2)nnc1-c1ccncc1 | 0 | 101 | -3 | 1 | -9 | 108
CCCNc1c(NC(C)=O)c(=O)oc2ccccc12 | -3 | 105 | -7 | 1.1 | 4 | 96
COCCC1CCCCN1C(=O)c1cccc(OC2CCN(C3CCCC3)CC2)c1 (stereo not drawn) | 4 | 104 | 0 | 1 | -8 | 106
COc1ccccc1OCCNc1cc(N2CCCCC2)ccc1[N+](=O)[O-] | 18 | 101 | -4 | 1.1 | 12 | 90
COc1cc(CO)ccc1OCC(=O)Nc1ccc(Br)cc1 | 33 | 133* | -34 | 1.8 | -18 | 113
O=S(=O)(Nc1nc2ccccc2nc1Cl)c1ccc(Br)cc1 | -25 | 99 | 2 | 1.2 | 6 | 92
COc1ccccc1NC(=O)/C=C/c1ccc2c(c1)OCO2 | 45 | 108 | 0 | 2.1 | -39 | 134*
COc1cc(/C=N/NC(=O)c2ccc(-c3ccccc3)cc2)cc(OC)c1OC | -5 | 134* | -40 | 0.98 | -14 | 112
CC(C)Oc1cccc(C(=O)NC(=S)Nc2ccccc2)c1 | 75 | 102 | -2 | 2.1 | -50 | 145*
CSc1nsc(/C=C/Nc2ccc(C)c(C)c2)c1C#N | 4 | 97 | 7 | 1.2 | 2 | 97
Cc1ccccc1OCc1nc(-c2ccccc2)no1 | 79 | 110 | -9 | 2.9 | -40 | 137*
Cc1sc2c(c1C)C(=O)NC(c1cccc(O)c1)N2 (stereo not drawn) | 14 | 144* | -52 | 1.9 | -3 | 103
CC1CN(C(=O)c2c(Br)cnn2C)CC(C)O1 (stereo not drawn) | 6 | 101 | -1 | 0.98 | -10 | 109
Cc1ccnc(SCc2nc3ccccc3s2)n1 | 106 | 136* | -32 | 1.9 | -33 | 130*
Clc1ccc(/C=N/NC(=Nc2ccccc2)c2ccccn2)c(Cl)c1 | 164* | 101 | 10 | 3.1 | -32 | 128
CC1CCCC(NC(=O)COC(=O)Cc2ccsc2)C1C (stereo not drawn) | 3 | 97 | 3 | 1.2 | 3 | 98
FC(F)(F)c1cc(-c2ccccc2)nc(N2CCCCCC2)n1 | 5 | 101 | 1 | 0.94 | 3 | 97
Cc1cc(C)n(-c2nc3ccccc3c(=O)n2OCc2ccc(F)cc2)n1 | 14 | 135* | -31 | 1.1 | 10 | 91
c1ccc(-c2cc3n(c2)CCc2ccccc2-3)cc1 | 48 | 191* | -106 | 2.9 | -43 | 130*
O=C(O)c1cc2c(ccc3ccccc32)o1 | 11 | 106 | 3 | 1.3 | -7 | 107
O=C(Nc1cccc(-c2nc3cc(Cl)ccc3o2)c1)C1CCCO1 (stereo not drawn) | . | 98 | 6 | 3.4* | -35 | 130*
Cc1nn(-c2nc3ccccc3s2)c(C)c1Oc1ccccc1O | 184* | 123 | -20 | 2.6 | 5 | 95
COc1cccc(-n2c(SCC(=O)N3CCCCC3)nc3c([nH]c4ccccc43)c2=O)c1 | 3 | . | . | 1 | 9 | 91
SMILES | APP 5'UTR act | STAT3 act | STAT3 inh | NF-kB neuron act | STAT1 blocker | STAT1 act
Cc1occc1C(=O)N/N=C/c1c[nH]c2ccccc12 | 143* | 131 | -25 | 3 | -35 | 132*
O=C(Nc1ccc2nn(-c3ccccc3)nc2c1)c1cccnc1 | 51 | 90 | 15 | 1.3 | -27 | 124
COc1ccc(S(=O)(=O)N2CCc3ccccc32)cc1C(=O)OCc1nnc(-c2ccccc2)o1 | 1 | 110 | -9 | 0.69 | -9 | 108
O=C(CSC1=NCCN1)Nc1cccc([N+](=O)[O-])c1 | 2 | 99 | 3 | 0.82 | -37 | 133*
Cc1ccc2[nH]c3c(=O)n4c(nc3c2c1)SCC4 | 2 | 82 | 24 | 1.2 | 12 | 88
CNc1ncc(C(=O)c2ccc(F)cc2)s1 | 39 | 107 | -10 | 2 | -29 | 128
CCOC(=O)Nc1sc2c(c1C#N)CCC(C)C2 (stereo not drawn) | 92 | 105 | 0 | 3.9* | -36 | 132*
O=c1oc2cc(Cl)ccc2n1CSc1nc2ccccc2s1 | 0 | 123 | -20 | 8.6* | -21 | 119
Cc1ccc(N=Cc2cc(Br)cc(Cl)c2O)cc1 | -9 | 105 | -2 | 1.5 | -7 | 104
Cc1cc(C)n(CC(O)COc2ccccc2)n1 (stereo not drawn) | -11 | 83 | 23 | 1.3 | -3 | 102
CCn1ccc(C(=O)Nc2ccccc2Cl)n1 | 162* | 87 | 19 | 4.1* | -44 | 138*
O=C(CCCCC(=O)NC1CCCC1)NC1CCCC1 | 1 | 94 | 6 | 1.5 | -4 | 103
CC(C)=CC(=O)Nc1ccccc1C(N)=O | 9 | 107 | -2 | 1.1 | -1 | 101
COc1ccc(-c2cc(C(F)(F)F)nc(SCC(=O)NCCCN3CCOCC3)n2)cc1 | 25 | 98 | 6 | 1.1 | -12 | 111
Cc1nc(C(F)(F)F)c(C(=O)N/N=C(\N)c2ccccn2)s1 | -57 | 93 | 13 | 1 | 6 | 94
Cc1ccc(Nc2nc(COC(=O)C3CC3)cs2)cc1 | 95 | 98 | 7 | 3.6* | -31 | 125
COc1ccc(C(=O)O/N=C(/c2ccccc2)c2ccncc2)cc1 | 16 | 109 | -8 | 1.4 | -19 | 117
Cc1cc(C=C2C(=O)c3ccccc3C2=O)c(C)n1-c1cccc(C(=O)O)c1 | 40 | 99 | 10 | 0.71 | -7 | 107
COc1cc(/C=N/Nc2nnc3c(n2)[nH]c2ccccc23)ccc1O | 10 | 98 | -2 | 1.2 | -36 | 133*
CC1CCN(S(=O)(=O)c2cc(C(=O)N3CCN(c4ncccn4)CC3)ccc2Br)CC1 | 4 | 92 | 8 | 0.73 | -1 | 101
CCOC(=O)c1c(C)[nH]c(C(=O)COC(=O)C2CC2C)c1C (stereo not drawn) | 180* | 90 | 17 | 4.1* | -56 | 150*
CN(CC1CCOCC1)C(=O)CC1C(=O)NCCN1CC1CCCCC1 (stereo not drawn) | 4 | 106 | -2 | 1.1 | -10 | 108
Cc1ccc(-c2nc3ccccc3s2)cc1NC(=S)NC(=O)c1ccccc1 | 178* | 118 | -15 | 6.8* | -6 | 106
COCCn1c(C)cc(C(=O)COC(=O)c2ccc(Br)o2)c1C | 268* | 105 | -2 | 1.1 | -7 | 106
O=C(NC(=S)Nc1cccnc1)c1cc2ccccc2o1 | -3 | 97 | 8 | 1.9 | -35 | 131*
Cc1[nH]n(-c2ccc([N+](=O)[O-])cc2)c(=O)c1C=NCC1CCCO1 (stereo not drawn) | 7 | 108 | -4 | 2 | -39 | 135*
